Results published in ChEMBL document CHEMBL1145538, “In vitro inhibition of Streptococcus mutans biofilm formation on hydroxyapatite by subinhibitory concentrations of anthraquinones” (2007).
Values after ≈ are worked out from the molar mass of the structure shown. Active and inactive are the calls of the source. The calls are words filed in the database; no cut-off is given here.

Columns and labels:
[1] = system: Streptococcus mutans; assay: Activity against planktonic Streptococcus mutans LMG 14558; format: functional
Method in brief: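 S. mutans LMG 14558T, routinely grown in BHI broth at 37°C, was tested against planktonic cells by broth microdilution in 96-well microtiter plates to give the MIC in μg/ml. The modified microdilution was also run with and without 1.5 mM glutathione, 0.025% (wt/vol) cysteine or 10 mM mannitol as ROS scavengers, including in chemically defined M1 medium.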

[2] = system: Streptococcus mutans; assay: Effect on Streptococcus mutans LMG 14558 assessed as inhibition of biofilm formation in modified Robbin's device at 50 ug/ml relative to BHIS control; format: functional
Method in brief: (§1)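 S. mutans LMG 14558T grown at 37°C as biofilms on hydroxyapatite disks in modified Robbins' devices, in BHI plus 1% sucrose (BHIS) containing compound at the stated concentration. Biomass per disk is estimated by SYTO9 fluorescent staining and given as % of BHIS-only controls (avg ± SD). Significance by one-tailed independent-sample t test; P > 0.01 is not significant.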

[3] = system: Streptococcus mutans; assay: Effect on Streptococcus mutans LMG 14558 assessed as inhibition of biofilm formation in modified Robbin's device at 5 ug/ml relative to BHIS control; format: functional; method in brief: as §1
[4] = system: Streptococcus mutans; assay: Effect on Streptococcus mutans LMG 14558 assessed as inhibition of biofilm formation in modified Robbin's device at 0.1 ug/ml relative to BHIS control relative to BHIS control; format: functional; method in brief: as §1
[5] = system: Streptococcus mutans; assay: Effect on Streptococcus mutans LMG 14558 assessed as inhibition of biofilm formation in modified Robbin's device at 1200 ug/ml relative to BHIS control; format: functional; method in brief: as §1
[6] = system: Streptococcus mutans; assay: Decrease in membrane fluidity of Streptococcus mutans LMG 14558 using pyrene in BHI medium at 5 ug/ml relative to BHI control; format: functional; parameters: scale not given: the % may be the effect or the level left
Method in brief: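 Relative membrane fluidity (lateral diffusion) of S. mutans LMG 14558T grown in BHI with or without 5 μg/ml compound, read as pyrene intermolecular excimer-to-monomer fluorescence intensity ratio at constant temperature. Relative fluidity F = (Ie/Im treated)/(Ie/Im untreated) × Fr, with untreated BHI-grown cells set to Fr = 1.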

[7] = system: Streptococcus mutans; assay: Susceptibility of Streptococcus mutans LMG 14558 in BHIS medium assessed as increase in biofilm formation at 5 ug/ml in presence of 0.025% cysteine; format: functional, organism-based
[8] = system: Streptococcus mutans; assay: Effect on Streptococcus mutans LMG 14558 assessed as inhibition of biofilm formation in modified Robbin's device at 2 ug/ml relative to BHIS control; format: functional; method in brief: as §1
[9] = system: Streptococcus mutans; assay: Effect on Streptococcus mutans LMG 14558 assessed as inhibition of biofilm formation in modified Robbin's device at 1 ug/ml relative to BHIS control; format: functional; method in brief: as §1
[10] = system: Streptococcus mutans; assay: Effect on Streptococcus mutans LMG 14558 assessed as inhibition of biofilm formation in modified Robbin's device at 0.5 ug/ml relative to BHIS control; format: functional; method in brief: as §1
[11] = system: Streptococcus mutans; assay: Effect on Streptococcus mutans LMG 14558 assessed as inhibition of biofilm formation in modified Robbin's device at 1333 ug/ml relative to BHIS control; format: functional; method in brief: as §1

Row | SMILES | MIC [1] [µg/mL] | inhibition at 5 µg/mL [3] [%] | other results
1 | O=C1c2cccc(O)c2C(=O)c2c(O)cc(CO)cc21 [ALOE-EMODIN] | > 250 | – | inhibition at 50 µg/mL [2]: 99.2%
2 | O=C1c2ccc(O)cc2C(=O)c2ccc(O)cc21 [ANTHRAFLAVICACID] | 250 (≈ 1040 µM) | 98.2 | –
3 | Cc1c(C(=O)O)c(O)cc2c1C(=O)c1c(O)c([C@@H]3O[C@H](CO)[C@@H](O)[C@H](O)[C@H]3O)c(O)c(O)c1C2=O [CARMINIC ACID] | > 250 | 66.5 | –
4 | N=C(NCCCCCCNC(=N)NC(=N)Nc1ccc(Cl)cc1)NC(=N)Nc1ccc(Cl)cc1 [CHLORHEXIDINE] | 2 (≈ 3.96 µM) | – | inhibition at 0.1 µg/mL [4]: 104%; inhibition at 1200 µg/mL [5]: 34.5%
5 | Cc1cc(O)c2c(c1)C(=O)c1cccc(O)c1C2=O [CHRYSOPHANOL] | 250 (≈ 983 µM) | 75 | –
6 | O=C1c2cccc(O)c2C(=O)c2c(O)cccc21 [DANTHRON] | 250 (≈ 1040 µM) | 91.3 | –
7 | Cc1cc(O)c2c(c1)C(=O)c1cc(O)cc(O)c1C2=O [EMODIN] | > 250 | 10.9 | Activity [6]: 21.2%; Activity [7]: inactive; inhibition at 2 µg/mL [8]: 52.1%; inhibition at 1 µg/mL [9]: 79%; inhibition at 0.5 µg/mL [10]: 85.7%; inhibition at 0.1 µg/mL [4]: 101%
8 | Cc1cc(O)c2c(=O)c3c(O)cc(O)c4c5c(O)cc(O)c6c(=O)c7c(O)cc(C)c8c1c2c(c34)c(c78)c65 [HYPERICIN] | 250 (≈ 496 µM) | 47.8 | Activity [6]: 35.6%
9 | COc1cc(O)c2c(c1)C(=O)c1cc(C)cc(O)c1C2=O [PHYSCION] | > 250 | 120 | –
10 | O=C1c2ccccc2C(=O)c2c(O)ccc(O)c21 [QUINIZARIN] | 250 (≈ 1040 µM) | 80 | –
11 | O=C(O)c1cc(O)c2c(c1)C(=O)c1cccc(O)c1C2=O [RHEIN] | 10 (≈ 35.2 µM) | 75.2 | –
12 | O=C(O)c1cc(O)c2c(c1)C(C1c3cccc(O)c3C(=O)c3c(O)cc(C(=O)O)cc31)c1cccc(O)c1C2=O (stereo not given) [SENNIDIN A] | > 250 | 83.7 | –
13 | Oc1cc(Cl)ccc1Oc1ccc(Cl)cc1Cl [TRICLOSAN] | 16 (≈ 55.3 µM) | 78.1 | inhibition at 1333 µg/mL [11]: 10.9%
